Experimental data reported in ChEMBL document CHEMBL1275291, “Design, synthesis and in vitro evaluation of antitubercular and antimicrobial activity of some novel pyranopyrimidines” (2010).
Values after ≈ are worked out from the molar mass of the structure shown.

Experiments:
Type in all cases: functional
Aspergillus niger = assay: Antimicrobial activity against Aspergillus niger MTCC 282 after 24 hrs by serial dilution method
Streptococcus pyogenes = assay: Antimicrobial activity against Streptococcus pyogenes MTCC 443 after 24 hrs by serial dilution method; conditions: MTCC 443, 24 h
Escherichia coli = assay: Antimicrobial activity against Escherichia coli ATCC 25922 after 24 hrs by serial dilution method; conditions: ATCC 25922, 24 h
Staphylococcus aureus = assay: Antimicrobial activity against Staphylococcus aureus ATCC 25923 after 24 hrs by serial dilution method; conditions: ATCC 25923, 24 h
Pseudomonas aeruginosa = assay: Antimicrobial activity against Pseudomonas aeruginosa MTCC 441 after 24 hrs by serial dilution method; conditions: MTCC 441, 24 h
[1] = tested on: Mycobacterium tuberculosis; assay: Antitubercular activity against Mycobacterium tuberculosis H37Rv ATCC 27294 by agar microdilution method
Procedure, shortened: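 Twofold dilutions in Middlebrook 7H10 agar with OADC supplement, 3 mL per well in 24-well plates, in duplicate. Final concentrations 1000, 500, 250, 125 and 62.5. Known CFU of H37Rv culture dispensed on top of agar in a negative-pressure biosafety hood. Incubated at 37 °C in a CO2 incubator. MIC read as the lowest concentration completely inhibiting growth and colony formation.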

Compound | MIC (Aspergillus niger; MTCC 282, 24 h) [µg/mL] | MIC (Streptococcus pyogenes) [µg/mL] | MIC (Escherichia coli) [µg/mL] | MIC (Staphylococcus aureus) [µg/mL] | MIC (Pseudomonas aeruginosa) [µg/mL] | MIC (Aspergillus niger) [µg/mL] | MIC [1] [µg/mL]
COC1=CC(=O)C[C@@H](C)[C@]12Oc1c(Cl)c(OC)cc(OC)c1C2=O [GRISEOFULVIN] | 100 (≈ 283 µM) | – | – | – | – | – | –
COc1ccc(C2c3ccc4cccnc4c3Oc3[nH]c(=O)nc(N)c32)cc1 (stereo not given) | 250 (≈ 671 µM) | 125 (≈ 336 µM) | 125 (≈ 336 µM) | 62.5 (≈ 168 µM) | 125 (≈ 336 µM) | – | –
NYSTATIN | – | – | – | – | – | 100 | –
COc1ccc(C2C(C#N)=C(N)Oc3c2ccc2cccnc32)cc1 (stereo not given) | 500 (≈ 1520 µM) | 125 (≈ 380 µM) | 250 (≈ 759 µM) | 125 (≈ 380 µM) | 250 (≈ 759 µM) | – | 250 (≈ 759 µM)
CC1(C)S[C@@H]2[C@H](NC(=O)[C@H](N)c3ccccc3)C(=O)N2[C@H]1C(=O)O [AMPICILLIN] | – | 250 (≈ 715 µM) | 100 (≈ 286 µM) | 100 (≈ 286 µM) | 100 (≈ 286 µM) | – | –
COc1ccc(C2C(C#N)=C(N)Oc3ccccc32)cc1 (stereo not given) | 1000 (≈ 3590 µM) | 250 (≈ 898 µM) | 500 (≈ 1800 µM) | 250 (≈ 898 µM) | 500 (≈ 1800 µM) | – | 500 (≈ 1800 µM)
COc1ccc(C2C(C#N)=C(N)Oc3cc(O)ccc32)cc1 (stereo not given) | 500 (≈ 1700 µM) | 125 (≈ 425 µM) | 250 (≈ 849 µM) | 125 (≈ 425 µM) | 250 (≈ 849 µM) | – | 250 (≈ 849 µM)
COc1ccc(C2C(C#N)=C(N)Oc3c2ccc2ccccc32)cc1 (stereo not given) | 500 (≈ 1520 µM) | 500 (≈ 1520 µM) | 500 (≈ 1520 µM) | 500 (≈ 1520 µM) | 1000 (≈ 3050 µM) | – | 1000 (≈ 3050 µM)
COc1ccc(C2C(C#N)=C(N)Oc3ccc4ccccc4c32)cc1 (stereo not given) | 1000 (≈ 3050 µM) | 250 (≈ 761 µM) | 150 (≈ 457 µM) | 250 (≈ 761 µM) | 500 (≈ 1520 µM) | – | 1000 (≈ 3050 µM)
O=C(O)c1cn(C2CC2)c2cc(N3CCNCC3)c(F)cc2c1=O [CIPROFLOXACIN] | – | 50 (≈ 151 µM) | 25 (≈ 75.4 µM) | 50 (≈ 151 µM) | – | – | –
CO[C@H]1/C=C/O[C@@]2(C)Oc3c(C)c(O)c4c(O)c(c(/C=N/N5CCN(C)CC5)c(O)c4c3C2=O)NC(=O)/C(C)=C\C=C\[C@H](C)[C@H](O)[C@@H](C)[C@@H](O)[C@@H](C)[C@H](OC(C)=O)[C@@H]1C [RIFAMPIN] | – | – | – | – | – | – | 40 (≈ 48.6 µM)
